# Source: PubChem BioAssay (several laboratories)
# HNF4A DNA FP: change in binding of human HNF4 alpha to DNA; P41235; HNF4a-FITC DNA binding, fluorescence polarization, 1 h; activity change, % at 10 µM; 360,000 compounds, 0.3% hits; in the data active = activity change above about 30%, passing the limit was not always enough
# Myeloid diff 2: compounds promoting myeloid differentiation; ER-HoxA9 myeloid progenitors, lysozyme-GFP differentiation, flow cytometry; calls only at 10 µM; 360,000 compounds, 1% hits;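 active = normalized GFP-positive differentiation at or above the plate's own cutoff, the solvent-only control mean plus 3 SD; inconclusive = no clear call, values can overlap the other calls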;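 also: cells exposed to compound for four days before flow analysis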
# CSN inh: CSN deneddylation inhibition. AID 651999. Purified CSN, SCF-Nedd8-OG deneddylation, fluorescence polarization. inhibition, % at 12.5 µM. Q92905. 360,000 compounds, 0.38% hits;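 active = pattern-corrected inhibition above about 35%, with an unprinted fluorescence ratio check between 0.5 and 1.5, limit read from the data, passing the limit was not always enough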;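 also: 0% = enzyme with substrate and 100% = substrate without enzyme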
# Target sequence (Q92905 whole entry, looked up, one chain of several): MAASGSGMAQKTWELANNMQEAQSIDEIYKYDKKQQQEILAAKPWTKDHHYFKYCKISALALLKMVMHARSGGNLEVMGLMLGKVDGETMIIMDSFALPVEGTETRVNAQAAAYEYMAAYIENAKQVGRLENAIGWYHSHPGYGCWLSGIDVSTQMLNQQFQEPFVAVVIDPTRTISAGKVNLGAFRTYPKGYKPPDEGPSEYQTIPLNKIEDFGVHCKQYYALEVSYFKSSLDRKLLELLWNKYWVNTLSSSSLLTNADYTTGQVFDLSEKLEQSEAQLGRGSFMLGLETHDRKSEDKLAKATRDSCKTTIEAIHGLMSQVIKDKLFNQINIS
#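 Detection – fluorescence polarization · System – HEK293T-derived human Csn5 enzyme · Controls – substrate-only high control, full reaction low control · Timing – 90 min, room temperature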
# Granule exo inh: blocks lytic granule exocytosis; 360,000 compounds, 0.66% hits; inhibition, % at 10 µM; AID 651702; TALL-104 LAMP-1 surface exposure, flow cytometry; cells stimulated with thapsigargin and PMA;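 active = inhibition above about 55%, limit read from the data; inconclusive = no clear call, values can overlap the other calls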
# Numbers without * were called inactive; i = inactive; ? = inconclusive; / = no result given; + = active, no number. An excerpt weighted towards active compounds, which were near 2.2% of everything screened.
SMILES,HNF4A DNA FP,Myeloid diff 2,CSN inh,Granule exo inh
O=C1NC(=O)N(CCc2ccc(F)cc2)C(=O)/C1=C/c1ccco1,-17,i,43*,8
C=C1[C@H]2CC[C@H]3[C@]4(C)C[C@H](O[C@H]5O[C@H](CO)[C@@H](OS(=O)(=O)O)[C@H](OS(=O)(=O)O)[C@H]5OC(=O)CC(C)C)C[C@@H](C(=O)O)[C@H]4CC[C@]3(C2)[C@H]1O,1,i,-2,-8
O=C(O)C1C2c3ccccc3C(O)C1(C(=O)O)c1ccccc12 (stereo not drawn),-4,i,-1,4
CC1=C[C@@H]2c3cccc4[nH]cc(c34)C[C@H]2N(C)C1,-34,+,-39,-7
C/C=C(\C)C(=O)N[C@@H](c1ccccc1)[C@@H](O)C(=O)O[C@H]1C[C@@]2(O)[C@@H](OC(=O)c3ccccc3)C3[C@](C)(C(=O)[C@H](OC(C)=O)C(=C1C)C2(C)C)[C@@H](O)C[C@H]1OC[C@@]31OC(C)=O (stereo partly drawn),3,+,-1,-7
Cc1ccc2nsnc2c1-n1c(C)nc2ccccc2c1=O,2,+,-6,0
Cn1cc(C=C(C#N)C#N)c2ccccc21,10,i,36*,0
COC(=O)C1C2CC[C@@H](CC1OC(=O)c1ccccc1)N2 (stereo partly drawn),2,/,-2,2
CCn1nc(-c2cccs2)nc2c(=O)n(C)c(=O)nc1-2,100*,?,63*,79*
CC(=O)OC[C@]12CCC(C)=C[C@H]1O[C@@H]1[C@H](O)[C@@H](OC(C)=O)[C@@]2(C)[C@]12CO2,2,+,0,-4
O=C(N/N=C/c1c(O)n(CCc2ccccc2)c(=O)[nH]c1=O)c1ccncc1,12,i,-1,-2
COc1cc(/C=C/[N+](=O)[O-])ccc1O,0,+,3,19
O=C(Nc1cccc(Br)c1)c1c(O)c2c(n(Cc3ccccc3)c1=O)CCCC2,0,+,0,-2
CC(=Nc1ccc(F)cc1)c1c(O)n(C)c(=O)[nH]c1=O,1,i,1,-6
CC[n+]1c(-c2ccccc2)c2cc(N)ccc2c2ccc(N)cc21,-37,+,16,-22
COC(=O)C12CCc3cc(OC)ccc3C1=CC(=O)C2 (stereo not drawn),0,i,-5,-2
O=C1NC(=O)N(CCc2ccc(F)cc2)C(=O)/C1=C/c1cccs1,3,i,2,80*
CC(C)C1CN1CC(O)Cn1ccnc1[N+](=O)[O-] (stereo not drawn),-2,i,-7,-10
C=CCN1C(=O)/C(=C/c2ccc(N3CCOCC3)o2)C(=O)NC1=S,80*,i,103*,1
CC12Cc3cn[nH]c3C=C1CCC1C2CCC2(C)C1CCC2(C)O (stereo not drawn),7,i,-3,3
CCCCCCn1c(O)c(C=NCCCn2ccnc2)c(=O)[nH]c1=O,67*,i,53*,-2
COc1cc(/C=C2/C(=O)NC(=O)N(c3ccccc3)C2=O)ccc1O,0,i,7,-1
N#Cc1ccc(Cn2cc(C=O)c3ccccc32)cc1,2,i,4,-3
CCCCOCCCn1c(N)c(C(=O)OCCOC)c2nc3ccccc3nc21,1,i,4,-5
O=C1NC(=O)C(=Cc2ccc(N3CCOCC3)o2)C(=O)N1,138,i,130,2
SMILES,HNF4A DNA FP,Myeloid diff 2,CSN inh,Granule exo inh
C[C@@H]1CN([C@H](C)CO)C(=O)CCCn2nncc2CO[C@H]1CN(C)C(=O)Oc1cccc2ccccc12,4,i,2,5
CCCNC(=O)c1c(N)n(CC2CCCO2)c2nc3ccccc3nc12 (stereo not drawn),-2,i,40*,7
Cc1cccc(N=C2c3cc([N+](=O)[O-])ccc3-c3c2cc([N+](=O)[O-])cc3[N+](=O)[O-])c1,2,i,-1,0
CC(=O)C1CCC2C3CCC4CC(O)CCC4(C)C3C(=O)CC12C (stereo not drawn),1,i,0,-8
COc1ccc(N2C(=O)NC(=O)/C(=C\c3ccc([N+](=O)[O-])s3)C2=O)cc1,0,i,3,4
O=c1[nH]c(=O)n(-c2ccccc2)c(O)c1/C=C/C=Nc1ccccc1,151,i,126,-5
CC(C)CCn1c(N)c(C(=O)OCC2CCCO2)c2nc3ccccc3nc21 (stereo not drawn),-2,+,2,-2
CCN1/C(=C\C=C\C2=[N+](CC)c3ccccc3C2(C)C)C(C)(C)c2ccccc21,-89,/,-70,85*
CCN(CC)c1ccc(/C=C2\C(=O)NC(=S)N(c3ccc(OC)cc3OC)C2=O)o1,160,+,-6,7
COc1cc(/C=C(/C)[N+](=O)[O-])ccc1OCc1ccccc1Cl,-1,?,21,85*
O=C(O)COc1cc(Cl)c(Cl)cc1Cl,3,i,-4,0
O=C1NC(=O)N(Cc2ccco2)C(=O)/C1=C\c1cccn1CCOc1ccc(Cl)cc1,4,+,22,39
O=NN(CCF)C(=O)NC1CCC(=O)NC1=O (stereo not drawn),5,i,-2,-7
C=CCn1c(=O)c(C=Nc2cccc([N+](=O)[O-])c2)c(O)n(CCCC)c1=O,31,+,30,-5
COCCCNC(=O)Cn1cc(/C=C2\C(=O)NC(=O)N(c3ccccc3F)C2=O)c2ccccc21,57*,i,0,?
CCCCn1c(=O)c(C(=O)Nc2ccccc2C)c(O)c2ccccc21,39*,i,2,-2
O=C1NC(=O)N(c2ccc(Cl)cc2)C(=O)/C1=C/c1coc2ccc(O)cc2c1=O,1,+,14,-1
O=C(NN=Cc1ccc(N(CCCl)CCCl)cc1)c1cc(=O)[nH]c(=O)[nH]1,0,i,4,2
Brc1ccc2c(c1)CN(CC1CCCCC1)Cc1cnnn1-2,0,i,2,-2
CC(C)OCCCNC(=O)c1c(N)n(CC2CCCO2)c2nc3ccccc3nc12 (stereo not drawn),6,+,36*,2
COC(=O)C1=C(c2ccc(OC)c(OC)c2)C[C@@H]2CC[C@H]1N2C(=O)NCc1ccco1,2,i,-1,2
CCN(CC)c1ccc(/C=C2\C(=O)NC(=S)N(C)C2=O)o1,176,+,146,-6
C=CCn1c(O)c(/C=C/C=Nc2ccccc2)c(=O)[nH]c1=O,33,i,24,-3
COC(=O)C1=C(c2ccc(-c3ccccc3)c(F)c2)C[C@@H]2CC[C@H]1N2C(=O)NC1CCCCC1,1,i,-2,-4
CN1C[C@H](CO)C=C2c3cccc4[nH]cc(c34)C[C@H]21,-34,i,-33,13
CN(C)c1ccc(NC(=O)CN2C(=O)CN=C(c3ccccc3)c3cc(Cl)ccc32)cc1,-1,i,2,11
CCCCn1c(N)c(C(=O)OCCOC)c2nc3ccccc3nc21,-4,i,-1,-5
C[C@@H]1CC[C@H]2[C@@H](C)C(=O)O[C@@H]3O[C@@]4(C)CC[C@@H]1[C@]32OO4,2,+,-7,-3
COc1cccc(-n2c(/C=C/c3ccccn3)nc3ccccc3c2=O)c1,-4,i,6,-3
